Experiments:
[1] = folding enthalpy; higher = less favourable; fluorescence melt of hairpins on a sequencing array, two-state fit; conditions: sodium 0.088 M
How it was run: (§1)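 To match UV melts, fitted temperatures were raised by 9.35 °C. These fits were bootstrapped two-state models that gave melting temperature and folding enthalpy, combined by inverse variance over four replicates. The input was normalised Cy3 fluorescence of library hairpins with annealed Cy3 and quencher oligos on a sequenced MiSeq flow cell, imaged in 50 mM Na-HEPES pH 8.0, 25 mM NaCl in 2.5 °C steps up to 60 °C.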

[2] = melting temperature; fluorescence melt of hairpins on a sequencing array, two-state fit, raised by 9.35 °C to match UV melts; conditions: sodium 0.088 M
How it was run: as §1

GCGGCCGAAAGGCTTCGC ((((((....)))..)))
folding enthalpy [1]: -17.1 kcal/mol | Tm [2]: 53.5 °C

GATCAAGAGATTGATC ((((((....))))))
folding enthalpy [1]: -29.5 kcal/mol | Tm [2]: 41.8 °C

GCAGGCGAAAGCCTTTGC ((((((....)))..)))
folding enthalpy [1]: -11 kcal/mol | Tm [2]: 41 °C

GCAACACGAAAGTGATGC (((.(((....))).)))
folding enthalpy [1]: -38.9 kcal/mol | Tm [2]: 59 °C

GCATAGCGAAAGCTGAGC ((..(((....)))..))
folding enthalpy [1]: -15.7 kcal/mol | Tm [2]: 46 °C

GCTTGGCGAAAGCCTGGC ((..(((....)))..))
folding enthalpy [1]: -17.4 kcal/mol | Tm [2]: 52.3 °C

GCTCTGCGAAAGCGAAGC (((..((....))..)))
folding enthalpy [1]: -13.6 kcal/mol | Tm [2]: 40.8 °C

GTGAGCGAAAGCTCCAC ((((((....))).)))
folding enthalpy [1]: -11.3 kcal/mol | Tm [2]: 48.3 °C

GGTGTAGGAAACTACGCC ((.((((....)))).))
folding enthalpy [1]: -43.2 kcal/mol | Tm [2]: 52.3 °C

GCGGACCCCGC ((((...))))
folding enthalpy [1]: -20.9 kcal/mol | Tm [2]: 54.4 °C

GATCAATAGTTGATC ((((((...))))))
folding enthalpy [1]: -26.2 kcal/mol | Tm [2]: 40.5 °C

GATCCGTCACCGGATC ((((((....))))))
folding enthalpy [1]: -41.6 kcal/mol | Tm [2]: 57.2 °C

GATCGGTCTCCCGATC ((((((....))))))
folding enthalpy [1]: -41 kcal/mol | Tm [2]: 56.1 °C

GTAGTTACGAAAGTATAC (((..(((....))))))
folding enthalpy [1]: -10.3 kcal/mol | Tm [2]: 23.9 °C

GCGACCGATCGC ((((....))))
folding enthalpy [1]: -21.4 kcal/mol | Tm [2]: 45.6 °C

GATTACGAAAGTAGAATC ((((((....)))..)))
folding enthalpy [1]: -14.4 kcal/mol | Tm [2]: 27.4 °C

GCACTCGGAAACGAACGC ((..(((....)))..))
folding enthalpy [1]: -13.9 kcal/mol | Tm [2]: 27.8 °C

GATCCCTTGAGGGATC ((((((....))))))
folding enthalpy [1]: -42.9 kcal/mol | Tm [2]: 62.4 °C

GCACGGCGAAAGCGGAGC ((.(.((....)).).))
folding enthalpy [1]: -17.7 kcal/mol | Tm [2]: 44.7 °C

GATCATGTTTATGATC ((((((....))))))
folding enthalpy [1]: -39.1 kcal/mol | Tm [2]: 50 °C

GATCTAACCTAGATC ((((((...))))))
folding enthalpy [1]: -29 kcal/mol | Tm [2]: 38.1 °C

GTGTCTGGAAACAGGCAC (((.(((....))).)))
folding enthalpy [1]: -33.4 kcal/mol | Tm [2]: 54.5 °C

GACGCCGAAAGGCGTGTC ((((((....)))..)))
folding enthalpy [1]: -8.76 kcal/mol | Tm [2]: 66.9 °C

GCCTAAGGAAACTTAGGC (((((((....)))))))
folding enthalpy [1]: -40.1 kcal/mol | Tm [2]: 58.3 °C

GATCTTAGGGAAGATC ((((((....))))))
folding enthalpy [1]: -26.3 kcal/mol | Tm [2]: 41.5 °C

GGTTGTGGAAACGCAACC (((((.(....).)))))
folding enthalpy [1]: -40.7 kcal/mol | Tm [2]: 54 °C

GGTTGGGCGAAAGCCACC (((..(((....))))))
folding enthalpy [1]: -12.7 kcal/mol | Tm [2]: 39.8 °C

GGTTCGGGAAACCGGATC (.(.(((....))).).)
folding enthalpy [1]: -18.3 kcal/mol | Tm [2]: 38.2 °C

GATCATGACGATGATC ((((((....))))))
folding enthalpy [1]: -40.3 kcal/mol | Tm [2]: 50.8 °C

GATCGACGACTCGATC ((((((....))))))
folding enthalpy [1]: -36.3 kcal/mol | Tm [2]: 48.7 °C

GTCGTTGGAAACAATGAC (((.(((....))).)))
folding enthalpy [1]: -32.5 kcal/mol | Tm [2]: 48.3 °C

GATCATGGTAATGATC ((((((....))))))
folding enthalpy [1]: -41.1 kcal/mol | Tm [2]: 56.2 °C

GTCAATGGAAACACTGAC ((((.((....)).))))
folding enthalpy [1]: -22.1 kcal/mol | Tm [2]: 34.5 °C

GATAGCGAAAGCTGTATC ((((((....)))..)))
folding enthalpy [1]: -12.8 kcal/mol | Tm [2]: 31.9 °C

GCTGCGCGAAAGCTAAGC (((..((....))..)))
folding enthalpy [1]: -23.4 kcal/mol | Tm [2]: 44 °C

GCGATAAATCGC ((((....))))
folding enthalpy [1]: -19.3 kcal/mol | Tm [2]: 49.8 °C

GGCCTGGGAAACCAGACC ((.((((....)))).))
folding enthalpy [1]: -30.1 kcal/mol | Tm [2]: 49 °C

GATCGAGGGGTCGATC ((((((....))))))
folding enthalpy [1]: -4.35 kcal/mol | Tm [2]: 45.6 °C

GATCAGATAGCTGATC ((((((....))))))
folding enthalpy [1]: -38 kcal/mol | Tm [2]: 46.8 °C

GGTTCCGAAAGGAGGACC ((((((....)))..)))
folding enthalpy [1]: -18.8 kcal/mol | Tm [2]: 38.1 °C

GAAGGGAAACCTTC (((((....)))))
folding enthalpy [1]: -20.9 kcal/mol | Tm [2]: 42.5 °C

GCCCTCCGAAAGGATGGC (((.(((....))).)))
folding enthalpy [1]: -37.5 kcal/mol | Tm [2]: 55 °C

GATCCCGGCGGGGATC ((((((....))))))
folding enthalpy [1]: -47.7 kcal/mol | Tm [2]: 61.3 °C

GATCGATTTATCGATC ((((((....))))))
folding enthalpy [1]: -44.8 kcal/mol | Tm [2]: 59.7 °C

GCTGGGGGAAACTCCGGC ((.((.(....).)).))
folding enthalpy [1]: -31.1 kcal/mol | Tm [2]: 47.1 °C

GCTTAGCGAAAGCTATGC ((.((((....)))).))
folding enthalpy [1]: -26.6 kcal/mol | Tm [2]: 59.5 °C

GGTGTTGGAAACAGCATC (.((.((....)).)).)
folding enthalpy [1]: -17.7 kcal/mol | Tm [2]: 46.5 °C

GGAGGCGGAAACGTCTCC ((((.((....)).))))
folding enthalpy [1]: -49.2 kcal/mol | Tm [2]: 58.9 °C

CGTTCGAAAGAACG (((((....)))))
folding enthalpy [1]: -30.6 kcal/mol | Tm [2]: 58.2 °C

GTTGTAGGAAACTACAGC (.(((((....))))).)
folding enthalpy [1]: -25.8 kcal/mol | Tm [2]: 42 °C

AAATCGAAAGATTT (((((....)))))
folding enthalpy [1]: -13.6 kcal/mol | Tm [2]: 46.6 °C

GATCGTTAAAACGATC ((((((....))))))
folding enthalpy [1]: -35.6 kcal/mol | Tm [2]: 54.5 °C

GGAAAGCGAAAGCTCTCC (((.(((....))).)))
folding enthalpy [1]: -22.8 kcal/mol | Tm [2]: 44 °C

GTCTACGAAAGTAACGAC ((((((....)))..)))
folding enthalpy [1]: -16.4 kcal/mol | Tm [2]: 31.3 °C

GAGTACGGAAACGTATTC ((.((((....)))).))
folding enthalpy [1]: -24.4 kcal/mol | Tm [2]: 41.6 °C

GATCAGCGAAAGCTATC (((.(((....))))))
folding enthalpy [1]: -12 kcal/mol | Tm [2]: 32.6 °C

GGGCGGGGAAACCCGCTC (.(((((....))))).)
folding enthalpy [1]: -15.2 kcal/mol | Tm [2]: 64.7 °C

GGCAACGCGAAAGCGGCC (((..(((....))))))
folding enthalpy [1]: -19.8 kcal/mol | Tm [2]: 59.7 °C

GGAGGTGGAAACGCCTTC (.(((.(....).))).)
folding enthalpy [1]: -26.2 kcal/mol | Tm [2]: 48.5 °C

GCATTGGGAAACCAACGC ((.((((....)))).))
folding enthalpy [1]: -29.4 kcal/mol | Tm [2]: 42.2 °C

CGTACGGAAACGTGCACG ((((((....)))..)))
folding enthalpy [1]: -14.5 kcal/mol | Tm [2]: 36.2 °C

GATCCCAAGCGGGATC ((((((....))))))
folding enthalpy [1]: -32.5 kcal/mol | Tm [2]: 60.6 °C

GTTCTCGGAAACGAGGAC ((.((((....)))).))
folding enthalpy [1]: -28.7 kcal/mol | Tm [2]: 52 °C

GATAGAGGAAACTCTATC (((((((....)))))))
folding enthalpy [1]: -42 kcal/mol | Tm [2]: 50.2 °C

GCGACGCATCGC ((((....))))
folding enthalpy [1]: -16 kcal/mol | Tm [2]: 49.8 °C

GCATCGCGAAAGCGTGGC ((..(((....)))..))
folding enthalpy [1]: -15.8 kcal/mol | Tm [2]: 54.7 °C

GCGATTATCGC ((((...))))
folding enthalpy [1]: -20.9 kcal/mol | Tm [2]: 49 °C

GGTTCACGAAAGTGCACC (((.(((....))).)))
folding enthalpy [1]: -29.7 kcal/mol | Tm [2]: 50.5 °C

GTGTAGGGAAACCTACAC (((((((....)))))))
folding enthalpy [1]: -41.1 kcal/mol | Tm [2]: 61.5 °C

GATCGTCGTACGATC ((((((...))))))
folding enthalpy [1]: -29.3 kcal/mol | Tm [2]: 60.4 °C

Source: the array DNA melting data of Ke et al. (doi:10.1101/2024.01.08.574731)
